Reference: publication PMC11375723 (ACS Omega, 2024)

Columns and labels:
Assay type in all cases: cell-based, human
[1] = test system: A549 lung carcinoma cells; assay: Resazurin antiproliferative microtiter assay, A549; details: read-out: IC50, μM (± SEM), A549, 48 h drug exposure
How it was run: (§1)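 Human cells at 37 °C, 5% CO2, with 10% cosmic calf serum in DMEM/F12 (A549), DMEM (MDA-MB-231, HFF) or EMEM (HT-1080, MRC-5). Plated 5,000 cells/180 µL and left 24 h to adhere. Test compound 0.1–100 µM, quadruplicate, 2–3 repeats, 48 h. Then 0.1% resazurin; fluorescence ex 530/em 590 after 24–48 h.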

[2] = test system: MDA-MB-231 breast carcinoma cells; assay: Resazurin antiproliferative microtiter assay, MDA-MB-231; details: read-out: IC50, μM (± SEM), MDA-MB-231, 48 h drug exposure
How it was run: as §1

[3] = test system: HT-1080 fibrosarcoma cells; assay: Resazurin antiproliferative microtiter assay, HT-1080; details: read-out: IC50, μM (± SEM), HT-1080, 48 h drug exposure
How it was run: as §1

Row | IC50 [3] | Compound | IC50 [1] | IC50 [2]
1 | < 1 µM | Piperidine-2-(4-methoxyphenyl)diazothioformamide – Cu(l)Br [Compound 5c] | – | –
2 | < 1 µM | Pyrrolidine-2-(4-methoxyphenyl)diazothioformamide – Cu(l)I [Compound 4b] | – | –

Row | Compound | IC50 [3] | IC50 [1] | IC50 [2]
3 | N.N.[Cl][Pt][Cl] [Cisplatin] | 17.5 µM | 19 µM | 48.6 µM
